A value given as a limit tells only on which side of the number the result lay.

This test in a line: Inhibition of human IgG-FcRn interaction by competition ELISA. An outline of the steps: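 Competition ELISA: test compounds at various concentrations mixed with 3 nM human IgG, then incubated on plates coated with soluble human FcRn. Inhibition of hIgG binding to shFcRn measured; IC50 reported in µM.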

As for `COCCNC(=O)C(C#N)c1nc2ccccc2nc1N1CCCCCC1` (stereo not given), the half-maximal inhibitory concentration (IC50) turned out to be 120 µM.

`COc1cccc(CNC(=O)C(C#N)c2nc3ccccc3nc2N2CCCCC2)c1` (stereo not given): the concentration for half-maximal inhibition (IC50) is > 500 µM.

In the case of `COc1cccc(CNC(=O)C(C#N)c2nc3ccccc3nc2N2CCOCC2)c1` (stereo not given), the IC50 is > 500 µM.

Regarding `COc1cccc(CNC(=O)C(C#N)c2nc3ccccc3nc2N2CCN(C)CC2)c1` (stereo not given), the IC50 is > 500 µM.

As to `COc1cccc(CNC(=O)C(C#N)c2nc3ccccc3nc2NC2CCCCCC2)c1` (stereo not given), the concentration for half-maximal inhibition (IC50) is > 500 µM.

Take `COc1cccc(CNC(=O)C(C#N)c2nc3ccccc3nc2NC2CC3CCC2C3)c1` (stereo not given): the IC50 is > 500 µM.

As to `COc1cccc(CNC(=O)C(C#N)c2nc3ccccc3nc2Sc2ccccc2)c1` (stereo not given), the IC50 was > 500 µM.

Turning to `COc1cccc(CNC(=O)C(C#N)c2nc3ccccc3nc2Nc2ccccc2)c1` (stereo not given), the IC50 was > 500 µM.

Regarding `COc1cccc(CNC(=O)C(C#N)c2nc3ccccc3nc2NCc2ccccc2)c1` (stereo not given), the concentration for half-maximal inhibition (IC50) was > 500 µM.

For `N#CC(C(=O)NCc1cccc(-c2nccs2)c1)c1nc2ccccc2nc1N1CCCCCC1` (stereo not given), the IC50 stood at 40 µM.

Take `Cc1cncc(Oc2cccc(CNC(=O)C(C#N)c3nc4ccccc4nc3N3CCCCCC3)c2)n1` (stereo not given): the IC50 turned out to be 200 µM.

As for `N#CC(C(=O)NCc1cccc(OCCN2CCOCC2)c1)c1nc2ccccc2nc1N1CCCCCC1` (stereo not given), the IC50 was determined as 400 µM.

In the case of `CN(C)CCCOc1cccc(CNC(=O)C(C#N)c2nc3ccccc3nc2N2CCCCCC2)c1` (stereo not given), the IC50 stood at 200 µM.

For the compound `N#CC(C(=O)NCc1ccc(OCCN2CCOCC2)cc1)c1nc2ccccc2nc1N1CCCCCC1` (stereo not given), the IC50 is > 500 µM.

Regarding `COc1ccc([C@@H](C)NC(=O)C(C#N)c2nc3ccccc3nc2N2CCCCCC2)cc1` (stereo not given in full), the IC50 was determined as 40 µM.

For `COc1ccc([C@H](C)NC(=O)C(C#N)c2nc3ccccc3nc2N2CCCCCC2)cc1` (stereo not given in full), the concentration for half-maximal inhibition (IC50) was 40 µM.

Turning to `COc1ccc(C(CN2CCOCC2)NC(=O)C(C#N)c2nc3ccccc3nc2N2CCCCCC2)cc1` (stereo not given), the IC50 is 2 µM.

For `COc1cccc(CNC(=O)C(C#N)c2nc3ccc(C#N)cc3nc2N2CCCCCC2)c1` (stereo not given), the IC50 turned out to be 100 µM.

`COc1cccc(CNC(=O)C(C#N)c2nc3ccc([N+](=O)[O-])cc3nc2N2CCCCCC2)c1` (stereo not given) came in with an IC50 of 500 µM.

Regarding `COc1cccc(CNC(=O)C(C#N)c2nc3cc(OC)ccc3nc2N2CCCCCC2)c1` (stereo not given), the half-maximal inhibitory concentration (IC50) is > 500 µM.

Turning to `COc1cccc(CNC(=O)C(C#N)c2nc3cc(Cl)c(Cl)cc3nc2N2CCCCCC2)c1` (stereo not given), the 50% inhibitory concentration (IC50) turned out to be 30 µM.

Take `COc1cccc(CNC(=O)C(C#N)c2nc3ccc(C(=O)Nc4ccccc4)cc3nc2N2CCCCCC2)c1` (stereo not given): the 50% inhibitory concentration (IC50) was > 500 µM.

Regarding `COc1cccc(CNC(=O)C(C#N)c2nc3ccc(C(=O)NCc4cccnc4)cc3nc2N2CCCCCC2)c1` (stereo not given), the IC50 is > 500 µM.

For `COc1cccc(CNC(=O)C(C#N)c2nc3ccc(C(=O)NCCc4cccnc4)cc3nc2N2CCCCCC2)c1` (stereo not given), the IC50 is > 500 µM.

As to `COc1cccc(CNC(=O)C(C#N)c2nc3ccc(C(=O)NCCCN(C)C)cc3nc2N2CCCCCC2)c1` (stereo not given), the IC50 came to 400 µM.

Take `COc1cccc(CNC(=O)C(C#N)c2nc3ccccc3nc2N2CCCOCC2)c1` (stereo not given): the 50% inhibitory concentration (IC50) is > 500 µM.

With `COc1cccc(CNC(=O)C(C#N)c2nc3ccccc3nc2N2CCCNCC2)c1` (stereo not given), the IC50 is > 500 µM.

As to `COc1cccc(CNC(=O)C(C#N)c2nc3ccccc3nc2N2CCCN(C)CC2)c1` (stereo not given), the 50% inhibitory concentration (IC50) is > 500 µM.

`COc1cccc(CNC(=O)C(C#N)c2nc3ccccc3nc2N2CCCN(C(C)=O)CC2)c1` (stereo not given): the concentration for half-maximal inhibition (IC50) was > 500 µM.

Take `COc1cccc(CNC(=O)C(C#N)c2nc3ccccc3nc2N2CCCN(CCO)CC2)c1` (stereo not given): the 50% inhibitory concentration (IC50) is > 500 µM.

In the case of `COc1cccc(CNC(=O)C(C#N)c2nc3ccccc3nc2N2CCCN(C(=O)OCc3ccccc3)CC2)c1` (stereo not given), the half-inhibitory concentration (IC50) is > 500 µM.

With `COc1cccc(CNC(=O)C(C#N)c2nc3ccccc3nc2N2CCCC3CCCCC32)c1` (stereo not given), the 50% inhibitory concentration (IC50) is > 500 µM.

The compound `COc1cccc(CNC(=O)C(C#N)c2nc3ccccc3nc2N2CCCCCCC2)c1` (stereo not given) came in with an IC50 of 6 µM.

Consider `N#CC(C(=O)NCc1ccco1)c1nc2ccccc2nc1N1CCCCCC1` (stereo not given), for which the half-maximal inhibitory concentration (IC50) was > 1000 µM.

For `N#CC(C(=O)NCc1cccs1)c1nc2ccccc2nc1N1CCCCCC1` (stereo not given), the IC50 was > 1000 µM.

Compound `N#CC(C(=O)NCc1cccc(F)c1)c1nc2ccccc2nc1N1CCCCCC1` (stereo not given) returned an IC50 of 150 µM.

`N#CC(C(=O)NCc1cccc(Cl)c1)c1nc2ccccc2nc1N1CCCCCC1` (stereo not given): the 50% inhibitory concentration (IC50) came to 100 µM.

In the case of `N#CC(C(=O)NCc1cccc(OC(F)(F)F)c1)c1nc2ccccc2nc1N1CCCCCC1` (stereo not given), the concentration for half-maximal inhibition (IC50) came out at 80 µM.

With `COc1cccc(CNC(=O)C(C#N)c2nc3ccccc3nc2N2CCCCCC2)c1` (stereo not given), the 50% inhibitory concentration (IC50) was determined as 10 µM.

In turn, `COc1ccc(CNC(=O)C(C#N)c2nc3ccccc3nc2N2CCCCCC2)cc1` (stereo not given) registered a concentration for half-maximal inhibition (IC50) of 50 µM.

For `N#CC(C(=O)NCc1ccc(O)cc1)c1nc2ccccc2nc1N1CCCCCC1` (stereo not given), the half-inhibitory concentration (IC50) was > 500 µM.

Turning to `N#Cc1ccc(CNC(=O)C(C#N)c2nc3ccccc3nc2N2CCCCCC2)cc1` (stereo not given), the half-maximal inhibitory concentration (IC50) was 40 µM.

For `CN(C)c1ccc(CNC(=O)C(C#N)c2nc3ccccc3nc2N2CCCCCC2)cc1` (stereo not given), the IC50 is > 500 µM.

The compound `COc1ccccc1CNC(=O)C(C#N)c1nc2ccccc2nc1N1CCCCCC1` (stereo not given) registered an IC50 of 150 µM.

Consider `COc1ccc(CNC(=O)C(C#N)c2nc3ccccc3nc2N2CCCCCC2)cc1OC` (stereo not given), for which the IC50 was determined as 250 µM.

On to `COc1cccc(CCNC(=O)C(C#N)c2nc3ccccc3nc2N2CCCCCC2)c1` (stereo not given), for which the IC50 came out at 100 µM.

Turning to `COc1ccc(CCNC(=O)C(C#N)c2nc3ccccc3nc2N2CCCCCC2)cc1` (stereo not given), the IC50 came to 120 µM.

With `N#CC(C(=O)NCCc1ccc(N)cc1)c1nc2ccccc2nc1N1CCCCCC1` (stereo not given), the IC50 is > 500 µM.

Regarding `C=CCCNC(=O)C(C#N)c1nc2ccccc2nc1N1CCCCCC1` (stereo not given), the IC50 was > 250 µM.

With `CCCCNC(=O)C(C#N)c1nc2ccccc2nc1N1CCCCCC1` (stereo not given), the IC50 was > 500 µM.

As to `N#CC(C(=O)NCC1CCCCC1)c1nc2ccccc2nc1N1CCCCCC1` (stereo not given), the IC50 is > 500 µM.

`N#CC(C(=O)NCc1ccccc1)c1nc2ccccc2nc1N1CCCCCC1` (stereo not given): the IC50 is > 500 µM.

On to `N#CC(C(=O)NCc1ccccn1)c1nc2ccccc2nc1N1CCCCCC1` (stereo not given), for which the IC50 was > 1000 µM.

As to `N#CC(C(=O)NCc1cccnc1)c1nc2ccccc2nc1N1CCCCCC1` (stereo not given), the IC50 is > 1000 µM.

`COCCCNC(=O)C(C#N)c1nc2ccccc2nc1N1CCCCCC1` (stereo not given): the IC50 was > 150 µM.

The values above are taken from ChEMBL document CHEMBL2321849, “Discovery and structure-activity relationships of small molecules that block the human immunoglobulin G-human neonatal Fc receptor (hIgG-hFcRn) protein-protein interaction” (Bioorg Med Chem Lett, 2013).
